According to ChEMBL document CHEMBL6134777, “Modulating polybasic character of galactose-based glycosylated antitumor ether lipids for enhanced cytotoxic response” (2025):
Activity calls are given as the source filed them. The rule behind the calls is not given here.

Tests used:
[1] = test system: BT-474; test: Cytotoxicity against human BT-474 cells assessed as cell death measured after 48 hrs; assay type: functional
How it was run: (§1)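 BT-474 cells in DMEM/F12 with 10% FBS plus penicillin/streptomycin, 37°C, 5% CO2. Seeded at 10,500 cells/well and left 24 h, then exposed to rising drug concentrations (stock 30 mM) for 48 h. Read-out: PrestoBlue (10% v/v), 40-45 min, fluorescence ex 560/em 590 nm. Values are blank-subtracted and expressed relative to vehicle-treated cells. Two independent experiments, five wells per concentration.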

[2] = test system: MIA PaCa-2; test: Cytotoxicity against human MIA PaCa-2 cells assessed as cell death measured after 48 hrs; assay type: functional
How it was run: (§2)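 MIAPaCa-2 in DMEM with 10% FBS, 2.5% horse serum and penicillin/streptomycin, seeded at 7500 cells/well. After 24 h, treated 48 h with increasing drug concentrations from a 30 mM stock. PrestoBlue 10% v/v, 40-45 min, fluorescence 560/590 nm, blank-subtracted, relative to vehicle-treated cells. Two independent experiments, five wells per concentration.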

[3] = test system: DU-145; test: Cytotoxicity against human DU-145 cells assessed as cell death measured after 48 hrs; assay type: functional
How it was run: (§3)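 DU-145 (5000 cells/well) or JIMT-1 (8000 cells/well) in DMEM with 10% FBS and penicillin/streptomycin. Plated cells rested 24 h, then received increasing drug concentrations (30 mM stock) for 48 h. Viability by PrestoBlue 10% v/v for 40-45 min, fluorescence ex 560/em 590 nm, blank-subtracted, relative to vehicle. Two independent experiments, five wells per concentration.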

[4] = test system: JIMT-1; test: Cytotoxicity against human JIMT-1 cells assessed as cell death measured after 48 hrs; assay type: functional; how it was run: as §3
[5] = Potency index, ratio of monobasic GAEL IC50 to test compound IC50 for cytotoxicity against human MIAPaCa-2 cells assessed as cell death measured after 48 hrs; assay type: functional, MIA PaCa-2
[6] = Potency index, ratio of monobasic GAEL IC50 to test compound IC50 for cytotoxicity against human JIMT-1 cells assessed as cell death measured after 48 hrs; assay type: functional
[7] = Potency index, ratio of monobasic GAEL IC50 to test compound IC50 for cytotoxicity against human DU-145 cells assessed as cell death measured after 48 hrs; assay type: functional
[8] = test system: DU-145; test: Cytotoxicity against human DU-145 cells assessed as cell death up to 10 uM measured after 48 hrs; assay type: functional, cell-based; how it was run: as §3
[9] = test system: BT-474; test: Cytotoxicity against human BT-474 cells assessed as cell death up to 10 uM measured after 48 hrs; assay type: functional, cell-based; how it was run: as §1
[10] = test system: JIMT-1; test: Cytotoxicity against human JIMT-1 cells assessed as cell death up to 10 uM measured after 48 hrs; assay type: functional, cell-based; how it was run: as §3
[11] = test system: MIA PaCa-2; test: Cytotoxicity against human MIAPaCa-2 cells assessed as cell death up to 10 uM measured after 48 hrs; assay type: functional, cell-based; how it was run: as §2
[12] = test system: DU-145; test: Cytotoxicity against human DU-145 cells assessed as cell death at 4 to 8 uM measured after 48 hrs in presence of MX1013 pan-caspase inhibitor; conditions: dose 4-8 µM
[13] = test system: HepG2; test: Cytotoxicity against human HepG2 cells assessed as cell viability measured after 48 hrs by using PrestoBlue cell viability assay; assay type: functional
How it was run: (§4)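 DMEM with 10% FBS plus penicillin/streptomycin, 37°C, 5% CO2. Seeding per well: BxPC3 7500, COV362 7500, HEYC2 8000, HepG2 8000, MDA-MB-231 8000. After 24 h, drug added at increasing concentrations (30 mM stock) for 48 h. PrestoBlue 10% v/v for 40-45 min; fluorescence 560/590 nm, blank-subtracted, relative to vehicle. Two experiments, five wells each; CC50 by nonlinear regression.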

[14] = Cytotoxicity against human COV362 cells assessed as cell viability measured after 48 hrs by using PrestoBlue cell viability assay; assay type: functional; how it was run: as §4
[15] = test system: MIA PaCa-2; test: Cytotoxicity against human MIAPaCa-2 cells assessed as cell death at 6 to 10 uM measured after 48 hrs; assay type: functional, cell-based; conditions: dose 6-10 µM; how it was run: as §2
[16] = test system: HepG2; test: Cytotoxicity against human HepG2 cells assessed as elimination of cells at 6 uM measured after 48 hrs by using PrestoBlue cell viability assay; assay type: functional; how it was run: as §4
[17] = test system: BXPC-3; test: Cytotoxicity against human BXPC-3 cells assessed as cell viability measured after 48 hrs by using PrestoBlue cell viability assay; assay type: functional; how it was run: as §4
[18] = test system: OVCAR-3; test: Cytotoxicity against human OVCAR-3 cells assessed as cell viability measured after 48 hrs by using PrestoBlue cell viability assay; assay type: functional
How it was run: (§5)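 OVCAR-3 in RPMI with 10% FBS, 0.01 mg/mL insulin and penicillin/streptomycin, seeded at 7500 cells/well. After 24 h, exposed 48 h to increasing drug concentrations (30 mM stock). PrestoBlue 10% v/v, 40-45 min, fluorescence ex 560/em 590 nm, blank-subtracted, relative to vehicle. Two experiments, five wells per concentration.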

[19] = Cytotoxicity against human HEY C2 cells assessed as cell viability measured after 48 hrs by using PrestoBlue cell viability assay; assay type: functional; how it was run: as §4
[20] = test system: MDA-MB-231; test: Cytotoxicity against human MDA-MB-231 cells assessed as cell viability measured after 48 hrs by using PrestoBlue cell viability assay; assay type: functional; how it was run: as §4
[21] = Cytotoxicity against human COV362 cells assessed as cell death at 8 uM measured after 48 hrs by using PrestoBlue cell viability assay; assay type: functional
How it was run: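 COV362 cells in DMEM with 10% FBS and penicillin/streptomycin at 37 °C and 5% CO₂, seeded at 7500 per well. After 24 h, exposed 48 h to increasing drug concentrations diluted from a 30 mM stock. PrestoBlue (10% v/v) added for 40-45 min, fluorescence read at ex 560/em 590 nm. Cell-free blanks subtracted, viability relative to vehicle. Two independent experiments, five wells per concentration.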

[22] = test system: BT-474; test: Cytotoxicity against human BT-474 cells assessed as cell death at 6 to 10 uM measured after 48 hrs; assay type: functional, cell-based; conditions: dose 6-10 µM; how it was run: as §1
[23] = test system: OVCAR-3; test: Cytotoxicity against human OVCAR-3 cells assessed as elimination of cells at 6 uM measured after 48 hrs by using PrestoBlue cell viability assay; assay type: functional; how it was run: as §5
[24] = test system: DU-145; test: Cytotoxicity against human DU-145 cells assessed as cell death at 6 to 10 uM measured after 48 hrs; assay type: functional, cell-based; conditions: dose 6-10 µM; how it was run: as §3
[25] = test system: JIMT-1; test: Cytotoxicity against human JIMT-1 cells assessed as cell death at 6 to 10 uM measured after 48 hrs; assay type: functional, cell-based; conditions: dose 6-10 µM; how it was run: as §3

SMILES	CC50 [1]	CC50 [2]	CC50 [3]	CC50 [4]	Ratio IC50 [5]	Ratio IC50 [6]	Ratio IC50 [7]	other results
CCCCCCCCCCCCCCCCOC[C@H](CO[C@H]1O[C@H](CO)[C@H](N)[C@H](O)[C@H]1N)OC	> 10 µM	6.5 µM	6.3 µM	5 µM				
CCCCCCCCCCCCCCCCOC[C@H](CO[C@@H]1O[C@H](CN)[C@H](O)[C@H](O)[C@H]1N)OC	6.4 µM	7.5 µM	6.6 µM	5.7 µM	1.5	1.5	1.5	
CCCCCCCCCCCCCCCCOC[C@H](CO[C@@H]1O[C@H](CO)[C@H](N)[C@H](O)[C@H]1N)OC	> 10 µM	7.8 µM	6.6 µM	5.8 µM				
CCCCCCCCCCCCCCCCOC[C@H](CO[C@H]1O[C@H](CO)[C@H](O)[C@H](O)[C@H]1N)OC	> 20 µM	10 µM	10.9 µM	9.9 µM				
CCCCCCCCCCCCCCCCOC[C@H](CN)O[C@H]1O[C@H](CO)[C@H](N)[C@H](O)[C@H]1N	7.4 µM	8.1 µM	8.2 µM	6.3 µM				
COc1cccc2c1C(=O)c1c(O)c3c(c(O)c1C2=O)C[C@@](O)(C(=O)CO)C[C@@H]3O[C@H]1C[C@H](N)[C@H](O)[C@H](C)O1								Activity [8]: inactive; Activity [9]: inactive; Activity [10]: inactive; Activity [11]: inactive
CCCCCCCCCCCCCCCCOC[C@H](CO[C@@H]1O[C@H](CN)[C@H](N)[C@H](O)[C@H]1N)OC	5.6 µM	4.5 µM	3.3 µM	3.8 µM	2	2	2	Activity [12]: Active; CC50 [13]: 3.6 µM; CC50 [14]: 3.1 µM; Activity [15]: Active; Activity [16]: 100%; CC50 [17]: 2.6 µM; CC50 [18]: 2.6 µM; CC50 [19]: 5.5 µM; CC50 [20]: 6.5 µM; Activity [21]: 100%; Activity [22]: Active; Activity [23]: 100%; Activity [24]: Active; Activity [25]: Active
CCCCCCCCCCCCCCCCOC[C@H](CN)O[C@@H]1O[C@H](CO)[C@H](N)[C@H](O)[C@H]1N	> 10 µM	7.4 µM	> 10 µM	8.9 µM				
CCCCCCCCCCCCCCCCOC[C@H](CO[C@H]1O[C@H](CN)[C@H](N)[C@H](O)[C@H]1N)OC	8 µM	5.3 µM	6.7 µM	5.4 µM				
CCCCCCCCCCCCCCCCOC[C@H](CO[C@H]1O[C@H](CN)[C@H](O)[C@H](O)[C@H]1N)OC	6.9 µM	6.6 µM	5.5 µM	4.9 µM	1.5	1.5	1.5	
